Columns and labels:
[1] = biological target: T1, Angiotensin-converting enzyme (Oryctolagus cuniculus) (UniProt P12822); experiment: Inhibitory activity towards purified rabbit lung Angiotensin I converting enzyme
T1 sequence (whole entry): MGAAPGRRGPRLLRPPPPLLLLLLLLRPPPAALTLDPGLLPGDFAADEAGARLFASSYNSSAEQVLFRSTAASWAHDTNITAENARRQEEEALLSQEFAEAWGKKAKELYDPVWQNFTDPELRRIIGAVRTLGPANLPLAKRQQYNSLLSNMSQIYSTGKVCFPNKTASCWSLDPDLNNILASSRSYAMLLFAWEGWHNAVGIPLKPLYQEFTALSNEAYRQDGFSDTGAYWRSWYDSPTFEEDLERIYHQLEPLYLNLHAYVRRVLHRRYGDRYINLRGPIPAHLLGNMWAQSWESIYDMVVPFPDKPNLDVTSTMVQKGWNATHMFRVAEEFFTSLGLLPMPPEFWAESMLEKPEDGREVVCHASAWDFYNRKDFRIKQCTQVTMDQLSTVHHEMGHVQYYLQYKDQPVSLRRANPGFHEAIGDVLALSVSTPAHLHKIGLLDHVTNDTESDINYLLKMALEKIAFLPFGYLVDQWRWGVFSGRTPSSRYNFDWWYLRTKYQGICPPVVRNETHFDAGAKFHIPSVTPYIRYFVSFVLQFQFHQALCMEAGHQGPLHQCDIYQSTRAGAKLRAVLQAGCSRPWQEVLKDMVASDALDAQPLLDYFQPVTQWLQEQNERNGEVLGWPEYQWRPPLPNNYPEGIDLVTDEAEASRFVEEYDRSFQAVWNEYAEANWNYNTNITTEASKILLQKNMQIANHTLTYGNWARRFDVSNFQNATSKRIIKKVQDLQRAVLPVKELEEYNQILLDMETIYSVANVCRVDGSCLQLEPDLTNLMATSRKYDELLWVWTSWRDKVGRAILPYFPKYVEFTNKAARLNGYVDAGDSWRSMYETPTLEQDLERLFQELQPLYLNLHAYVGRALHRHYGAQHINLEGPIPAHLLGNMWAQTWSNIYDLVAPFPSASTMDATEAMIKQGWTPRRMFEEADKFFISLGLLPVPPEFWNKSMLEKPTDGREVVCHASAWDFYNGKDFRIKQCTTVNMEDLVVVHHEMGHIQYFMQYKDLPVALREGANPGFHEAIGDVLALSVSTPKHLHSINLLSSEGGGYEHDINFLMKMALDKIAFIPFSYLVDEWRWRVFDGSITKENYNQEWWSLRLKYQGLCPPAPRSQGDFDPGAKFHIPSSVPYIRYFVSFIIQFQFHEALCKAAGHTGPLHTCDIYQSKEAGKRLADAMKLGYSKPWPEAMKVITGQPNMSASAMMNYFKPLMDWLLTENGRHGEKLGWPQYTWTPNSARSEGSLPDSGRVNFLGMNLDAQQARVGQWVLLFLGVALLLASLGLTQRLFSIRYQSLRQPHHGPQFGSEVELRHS
Method in brief: (§1)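 Purified rabbit lung ACE was used, following a published method with two changes: Zn2+ (20 μM) was added to the purified enzyme, and the substrate was radiolabeled. The read-out was inhibition of enzyme activity.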

[2] = Half-life (hydrolysis) in human blood; assay type: ADME
[3] = biological target: T1, Angiotensin-converting enzyme (Oryctolagus cuniculus); experiment: Inhibitory activity towards purified rabbit lung angiotensin I converting enzyme; method in brief: as §1
[4] = biological target: T1, Angiotensin-converting enzyme (Oryctolagus cuniculus); experiment: Inhibitory activity towards purified rabbit lung angiotensin I converting enzyme; no inhibition at 10 e-5 M
[5] = biological target: T1, Angiotensin-converting enzyme (Oryctolagus cuniculus); experiment: Inhibitory activity towards purified rabbit lung angiotensin I converting enzyme at 10 e-4 M

| Compound | IC50 [1] | half-life [2] | IC50 [3] | also measured |
| --- | --- | --- | --- | --- |
| C[C@H](CS)C(=O)N1CCC[C@H]1C(=O)O | 2.7 nM | – | – | – |
| C[C@H](CS)C(=O)O[C@@H](CSC1CCCC1)C(=O)O | 1.8 nM | 27 min | – | – |
| CCC(CC)SC[C@H](OC(=O)[C@H](C)CS)C(=O)O | – | 37 min | 2 nM | – |
| C[C@H](CS)C(=O)O[C@@H](Cc1ccccc1)C(=O)O | 10.6 nM | 23 min | – | – |
| C[C@H](CS)C(=O)N[C@@H](Cc1ccccc1)C(=O)O | 84.7 nM | > 60 min | – | – |
| CSC[C@H](OC(=O)[C@H](C)CS)C(=O)O | – | 14 min | 5.7 nM | – |
| C[C@H](CS)C(=O)OCC(=O)O | – | 53 min | 123 nM | – |
| C[C@H](CS)C(=O)O[C@@H](CSCc1ccccc1)C(=O)O | 3.2 nM | > 60 min | – | – |
| CSC[C@H](O)C(=O)O | – | – | – | inhibition [4]: no inhibition at 10 e-5 M |
| CC(C)SC[C@H](OC(=O)[C@H](C)CS)C(=O)O | – | 20 min | 2.8 nM | – |
| C[C@H](CS)C(=O)O | – | – | – | inhibition [5]: 30% |
